Assay results taken from ChEMBL document CHEMBL1139673, “Factor VIIa inhibitors: gaining selectivity within the trypsin family” (Bioorg Med Chem Lett, 2006).

How the values were obtained:
[1] = target: T1, Coagulation factor VII (Homo sapiens, UniProt P08709); assay: Binding affinity to factor 7a
T1 sequence (P08709 whole entry): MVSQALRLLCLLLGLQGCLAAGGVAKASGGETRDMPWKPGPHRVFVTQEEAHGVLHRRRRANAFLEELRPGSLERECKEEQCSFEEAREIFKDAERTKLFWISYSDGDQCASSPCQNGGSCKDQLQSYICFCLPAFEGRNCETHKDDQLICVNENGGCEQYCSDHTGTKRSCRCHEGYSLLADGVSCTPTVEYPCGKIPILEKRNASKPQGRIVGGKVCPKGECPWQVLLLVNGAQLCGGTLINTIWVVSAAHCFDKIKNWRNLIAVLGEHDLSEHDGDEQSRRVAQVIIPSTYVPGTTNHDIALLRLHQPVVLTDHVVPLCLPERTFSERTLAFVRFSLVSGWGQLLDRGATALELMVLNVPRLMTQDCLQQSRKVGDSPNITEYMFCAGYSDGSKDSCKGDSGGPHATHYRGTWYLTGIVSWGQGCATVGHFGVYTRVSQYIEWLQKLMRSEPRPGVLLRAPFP

[2] = species: Homo sapiens; assay: Selectivity for factor 7a versus trypsin
Summary of the method: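 Apparent Ki (Morrison tight-binding fit) from two chromogenic assays, both at room temperature with substrate at Km and A405 monitored over time. FVIIa: 7 nM factor VII with 11 nM recombinant soluble human tissue factor in Tris pH 7.4, NaCl, 5.0 mM CaCl2, 1.5 mM EDTA, Tween 20, 10% DMSO; CH3SO2-D-CHA-But-Arg-pNA 500 µM. Trypsin: 10 nM, same buffer without CaCl2; Tosyl-Gly-Pro-Lys-pNA 25 µM.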

SMILES | Ki [1] | Selectivity ratio [2]
N=C(N)c1ccc2[nH]c(-c3cc(C(CC(=O)O)C(=O)O)cc(-c4cc(Cl)cc(Cl)c4Cl)c3O)nc2c1 (stereo unspecified) | 210 nM | 39
Cc1cccc(-c2cc(C(CC(=O)O)C(=O)O)cc(-c3nc4cc(C(=N)N)ccc4[nH]3)c2O)c1 (stereo unspecified) | – | 108
N=C(N)c1ccc2[nH]c(-c3cc(C(CC(=O)O)C(=O)O)cc(-c4cccc(O)c4)c3O)nc2c1 (stereo unspecified) | 88 nM | 99
Cc1cccc(-c2cc(C(CC(=O)O)C(=O)O)cc(-c3nc4ccc(C(=N)N)cc4[nH]3)c2O)c1 (stereo unspecified) | 38 nM | –
CC(=O)c1cccc(-c2cc(C(CC(=O)O)C(=O)O)cc(-c3nc4cc(C(=N)N)ccc4[nH]3)c2O)c1 (stereo unspecified) | 33 nM | 197
N=C(N)c1ccc2nc(-c3cc(C(CC(=O)O)C(=O)O)cc(-c4ccccc4N)c3O)[nH]c2c1 (stereo unspecified) | 420 nM | –
N=C(N)c1ccc2[nH]c(-c3cc(C(CC(=O)O)C(=O)O)cc(-c4cccc(Cl)c4Cl)c3O)nc2c1 (stereo unspecified) | – | 44
N=C(N)c1ccc2[nH]c(-c3cc(C(CC(=O)O)C(=O)O)cc(-c4ccc(O)cc4)c3O)nc2c1 (stereo unspecified) | 880 nM | 10
N=C(N)c1ccc2[nH]c(-c3cc(C(CC(=O)O)C(=O)O)ccc3O)nc2c1 (stereo unspecified) | 6400 nM | 1
N=C(N)c1ccc2[nH]c(-c3cc(C(CC(=O)O)C(=O)O)cc(-c4cc(Cl)cc(Cl)c4O)c3O)nc2c1 (stereo unspecified) | 14 nM | 421
N#Cc1cccc(-c2cc(C(CC(=O)O)C(=O)O)cc(-c3nc4cc(C(=N)N)ccc4[nH]3)c2O)c1 (stereo unspecified) | 77 nM | 71
N=C(N)c1ccc2[nH]c(-c3cc(C(CC(=O)O)C(=O)O)cc(-c4cc(N)ccc4O)c3O)nc2c1 (stereo unspecified) | 10 nM | 1790
N#Cc1ccc(O)c(-c2cc(C(CC(=O)O)C(=O)O)cc(-c3nc4cc(C(=N)N)ccc4[nH]3)c2O)c1 (stereo unspecified) | 12 nM | 2960
N=C(N)c1ccc2[nH]c(-c3cc(C(CC(=O)O)C(=O)O)cc(-c4cccc([N+](=O)[O-])c4)c3O)nc2c1 (stereo unspecified) | – | 268
N=C(N)c1ccc2[nH]c(-c3cc(C(CC(=O)O)C(=O)O)cc(-c4ccc(F)c(Cl)c4)c3O)nc2c1 (stereo unspecified) | – | 34
Cc1ccc(-c2cc(C(CC(=O)O)C(=O)O)cc(-c3nc4ccc(C(=N)N)cc4[nH]3)c2O)cc1 (stereo unspecified) | 420 nM | –
CC(C)c1cccc(-c2cc(C(CC(=O)O)C(=O)O)cc(-c3nc4ccc(C(=N)N)cc4[nH]3)c2O)c1 (stereo unspecified) | 76 nM | –
N=C(N)c1ccc2nc(-c3cc(C(CC(=O)O)C(=O)O)cc(-c4cc(F)cc(F)c4)c3O)[nH]c2c1 (stereo unspecified) | 68 nM | –
N=C(N)c1ccc2[nH]c(-c3cc(C(CC(=O)O)C(=O)O)cc(-c4c(O)cc(Cl)cc4Cl)c3O)nc2c1 (stereo unspecified) | 25 nM | 192

SMILES | Ki [1] | Selectivity ratio [2]
N=C(N)c1ccc2[nH]c(-c3cc(C(CC(=O)O)C(=O)O)cc(-c4ccccc4)c3O)nc2c1 (stereo unspecified) | 74 nM | 91
COc1ccc(F)cc1-c1cc(C(CC(=O)O)C(=O)O)cc(-c2nc3cc(C(=N)N)ccc3[nH]2)c1O (stereo unspecified) | 330 nM | 52
COc1ccc(C#N)cc1-c1cc(C(CC(=O)O)C(=O)O)cc(-c2nc3cc(C(=N)N)ccc3[nH]2)c1O (stereo unspecified) | 280 nM | 54
N=C(N)c1ccc2[nH]c(-c3cc(C(CC(=O)O)C(=O)O)cc(-c4ccccc4CO)c3O)nc2c1 (stereo unspecified) | 730 nM | 16
Cc1cc(C)cc(-c2cc(C(CC(=O)O)C(=O)O)cc(-c3nc4cc(C(=N)N)ccc4[nH]3)c2O)c1 (stereo unspecified) | 29 nM | 1080
CC(=O)Nc1cccc(-c2cc(C(CC(=O)O)C(=O)O)cc(-c3nc4ccc(C(=N)N)cc4[nH]3)c2O)c1 (stereo unspecified) | 110 nM | –
N=C(N)c1ccc2[nH]c(-c3cc(C(CC(=O)O)C(=O)O)cc(-c4cc([N+](=O)[O-])ccc4O)c3O)nc2c1 (stereo unspecified) | 6 nM | 8500
CC(C)(C)c1ccc(-c2cc(C(CC(=O)O)C(=O)O)cc(-c3nc4cc(C(=N)N)ccc4[nH]3)c2O)cc1 (stereo unspecified) | 16000 nM | 1
N=C(N)c1ccc2[nH]c(-c3cc(C(CC(=O)O)C(=O)O)cc(-c4ccccc4N)c3O)nc2c1 (stereo unspecified) | – | 41
N=C(N)c1ccc2[nH]c(-c3cc(C(CC(=O)O)C(=O)O)cc(-c4cc(Cl)cc(Br)c4O)c3O)nc2c1 (stereo unspecified) | 9 nM | 398
N=C(N)c1ccc2[nH]c(-c3cc(C(CC(=O)O)C(=O)O)cc(-c4cccc(N)c4)c3O)nc2c1 (stereo unspecified) | 36 nM | 250
N=C(N)c1ccc2nc(-c3cc(C(CC(=O)O)C(=O)O)cc(-c4ccc(Cl)cc4)c3O)[nH]c2c1 (stereo unspecified) | 440 nM | –
N=C(N)c1ccc2[nH]c(-c3cc(C(CC(=O)O)C(=O)O)cc(-c4ccccc4CS)c3O)nc2c1 (stereo unspecified) | 64 nM | 103
N=C(N)c1ccc2nc(-c3cc(C(CC(=O)O)C(=O)O)cc(-c4ccc(F)c(Cl)c4)c3O)[nH]c2c1 (stereo unspecified) | 130 nM | –
CC(C)c1cccc(-c2cc(C(CC(=O)O)C(=O)O)cc(-c3nc4cc(C(=N)N)ccc4[nH]3)c2O)c1 (stereo unspecified) | – | 40
N=C(N)c1ccc2[nH]c(-c3cc(C(CC(=O)O)C(=O)O)cc(-c4cc(F)cc(F)c4)c3O)nc2c1 (stereo unspecified) | – | 115
N=C(N)c1ccc2[nH]c(-c3cc(C(CC(=O)O)C(=O)O)cc(-c4cccc(Cl)c4)c3O)nc2c1 (stereo unspecified) | 66 nM | 59
N=C(N)c1ccc2[nH]c(-c3cc(C(CC(=O)O)C(=O)O)cc(-c4cc(Cl)cc(Cl)c4)c3O)nc2c1 (stereo unspecified) | – | 98
N=C(N)c1ccc2nc(-c3cc(C(CC(=O)O)C(=O)O)cc(-c4cccc(CO)c4)c3O)[nH]c2c1 (stereo unspecified) | 21 nM | –

SMILES | Ki [1] | Selectivity ratio [2]
N=C(N)c1ccc2nc(-c3cc(C(CC(=O)O)C(=O)O)cc(-c4cc(Cl)cc(Cl)c4)c3O)[nH]c2c1 (stereo unspecified) | 27 nM | –
N=C(N)c1ccc2[nH]c(-c3cc(C(CC(=O)O)C(=O)O)cc(-c4cccc(CO)c4)c3O)nc2c1 (stereo unspecified) | – | 216
N=C(N)c1ccc2[nH]c(-c3cc(C(CC(=O)O)C(=O)O)cc(-c4cc(Cl)ccc4O)c3O)nc2c1 (stereo unspecified) | 5.4 nM | 2500
N=C(N)c1ccc2nc(-c3cc(C(CC(=O)O)C(=O)O)cc(-c4ccccc4[N+](=O)[O-])c3O)[nH]c2c1 (stereo unspecified) | 22 nM | –
N=C(N)c1ccc2[nH]c(-c3cc(C(CC(=O)O)C(=O)O)cc(-c4cc(Cl)ccc4Cl)c3O)nc2c1 (stereo unspecified) | 250 nM | 35
Cc1ccc(-c2cc(C(CC(=O)O)C(=O)O)cc(-c3nc4cc(C(=N)N)ccc4[nH]3)c2O)cc1 (stereo unspecified) | – | 8
N=C(N)c1ccc2[nH]c(-c3cc(C(CC(=O)O)C(=O)O)cc(-c4ccc(Cl)cc4)c3O)nc2c1 (stereo unspecified) | – | 2
Cc1ccccc1-c1cc(C(CC(=O)O)C(=O)O)cc(-c2nc3cc(C(=N)N)ccc3[nH]2)c1O (stereo unspecified) | 500 nM | 16
N=C(N)c1ccc2[nH]c(-c3cc(C(CC(=O)O)C(=O)O)cc(-c4cccc(OC(F)F)c4)c3O)nc2c1 (stereo unspecified) | 120 nM | 51
N=C(N)c1ccc2[nH]c(-c3cc(C(CC(=O)O)C(=O)O)cc(-c4ccccc4[N+](=O)[O-])c3O)nc2c1 (stereo unspecified) | – | 25
CC(=O)Nc1cccc(-c2cc(C(CC(=O)O)C(=O)O)cc(-c3nc4cc(C(=N)N)ccc4[nH]3)c2O)c1 (stereo unspecified) | – | 118
N=C(N)c1ccc2nc(-c3cc(C(CC(=O)O)C(=O)O)cc(-c4cccc(Cl)c4Cl)c3O)[nH]c2c1 (stereo unspecified) | 270 nM | –
N=C(N)c1ccc2[nH]c(-c3cc(C(CC(=O)O)C(=O)O)cc(-c4cc(F)ccc4O)c3O)nc2c1 (stereo unspecified) | – | 4400
N=C(N)c1ccc2[nH]c(-c3cc(C(CC(=O)O)C(=O)O)cc(-c4ccccc4O)c3O)nc2c1 (stereo unspecified) | 13 nM | 1080
N=C(N)c1ccc2[nH]c(-c3cc(C(CC(=O)O)C(=O)O)cc(-c4cccc(CN)c4)c3O)nc2c1 (stereo unspecified) | 780 nM | 18
COc1ccc(-c2cc(C(CC(=O)O)C(=O)O)cc(-c3nc4cc(C(=N)N)ccc4[nH]3)c2O)cc1 (stereo unspecified) | 2250 nM | 1
N=C(N)c1ccc2[nH]c(-c3cc(C(CC(=O)O)C(=O)O)cc(-c4cccnc4)c3O)nc2c1 (stereo unspecified) | 550 nM | 31
Cc1cccc(NC(=O)Cc2cc(C(CC(=O)O)C(=O)O)cc(-c3nc4cc(C(=N)N)ccc4[nH]3)c2O)c1 (stereo unspecified) | 54 nM | 102
